# Activity calls are given as the source filed them. The calls are words filed in the database; no cut-off is given here.
# Legend:
# [1] = Antiproliferative activity against human HCT116 cells after 72 hrs by MTT assay; assay type: functional, cell-based; settings: HCT-116, 72 h
# Outline: (§1)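 MTT: cells seeded at 1500–4000 per well, grown 24 h, then given serial dilutions (1% DMSO final) for 72 h at 37 °C. MTT was added for 4 h, formazan dissolved in DMSO and absorbance read at 490 nm. Three separate experiments in triplicate; IC50 is the concentration giving 50% cell death versus control.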
# [2] = tested on: MCF7; assay: Antiproliferative activity against human MCF7 cells after 72 hrs by MTT assay; assay type: functional, cell-based; settings: MCF7, 72 h; outline: as §1
# [3] = tested on: A549; assay: Antiproliferative activity against human A549 cells after 72 hrs by MTT assay; assay type: functional, cell-based; settings: A549, 72 h; outline: as §1
# [4] = Antiproliferative activity against human U87MG cells after 72 hrs by MTT assay; assay type: functional, cell-based, U-87MG ATCC; settings: U-87 MG; outline: as §1
# [5] = tested on: HCT-116; assay: Induction of cell cycle arrest in human HCT116 cells assessed as accumulation at G0/G1 phase at 3 uM after 24 hrs by propidium iodide staining based flow cytometry (reference value: 48.31%); assay type: functional
# [6] = tested on: CCRF S-180; assay: Antitumor activity against mouse S180 cells homografted in mouse assessed as reduction tumor weight at 15 mg/kg, po once daily for 8 days; assay type: functional; settings: CCRF S-180, 192 h
# Outline: (§2)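 Mice (19.6 g average) had 3 × 10⁶ S180 cells injected subcutaneously into the flank and were randomized into three groups of 8. From the next day they received compound in NMP/PEG400/H2O (1:8:1) orally once daily for 8 days, or solvent alone. Body weights were recorded daily. On Day 9 tumors and bodies were weighed and tumor-weight inhibitory ratios calculated.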
# [7] = tested on: Mus musculus; assay: Toxicity in mouse homografted with mouse S180 cells assessed as effect on body weight at 30 mg/kg, po once daily for 8 days; assay type: organism-based, CCRF S-180; set-up: dose 30 mg/kg, route oral; settings: in vivo, 192 h; outline: as §2
# [8] = tested on: HCT-116; assay: Induction of cellular morphological changes in human HCT116 cells assessed as induction of vacuolization at 1 and 10 uM after 24 hrs by Hoechst staining based phase contrast microscopy; assay type: functional, cell-based
# Outline: (§3)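 HCT-116 cells (15,000 per well) were grown 24 h, then exposed to 0.1, 1 or 10 µM for 24 h; vehicle control was 0.5% DMSO. Cells were photographed under phase-contrast microscopy, then stained with Hoechst 33258 for 0.5 h at 37 °C, washed with PBS and viewed by fluorescence microscopy.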
# [9] = tested on: HCT-116; assay: Induction of cell cycle arrest in human HCT116 cells assessed as accumulation at S phase at 3 uM after 24 hrs by propidium iodide staining based flow cytometry (reference value: 38.71%); assay type: functional
# [10] = tested on: HCT-116; assay: Induction of apoptosis in human HCT116 cells assessed as early apoptotic cells level at 3 uM after 24 hrs by annexin V-FITC/propidium iodide staining based flow cytometry (reference value: 4.36%); assay type: functional
# Outline: (§4)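 HCT-116 cells were seeded at 1.5 × 10⁵ per well, grown 24 h, then treated 24 h; vehicle control was 0.5% DMSO. Cells were stained with an Annexin V-FITC/PI kit and analysed by flow cytometry. Q4 = early apoptotic, Q2 = late apoptotic; apoptosis rate = Q2 + Q4. Means of three independent experiments.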
# [11] = target: PI3-kinase p110-alpha/p85-alpha (Homo sapiens, UniProt P42336); assay: Inhibition of p110alpha/p85alpha (unknown origin) using L-alpha-phosphatidylinositol incubated for 40 mins by ADP depletion detection based luciferase assay; assay type: protein-complex assay
# [12] = tested on: HCT-116; assay: Induction of cellular morphological changes in human HCT116 cells assessed as induction of fragmentation at 1 and 10 uM after 24 hrs by Hoechst staining based phase contrast microscopy; assay type: functional, cell-based; outline: as §3
# [13] = tested on: HCT-116; assay: Induction of apoptosis in human HCT116 cells at 1 uM after 24 hrs by annexin V-FITC/propidium iodide staining based flow cytometry; assay type: functional; outline: as §4
# [14] = tested on: HCT-116; assay: Induction of nuclear fragmentation in human HCT116 cells at 0. 1 to 10 uM after 24 hrs by Hoechst staining based fluorescent microscopy; assay type: functional, cell-based; outline: as §3
# [15] = tested on: HCT-116; assay: Induction of apoptosis in human HCT116 cells assessed as early apoptotic cells level at 1 uM after 24 hrs by annexin V-FITC/propidium iodide staining based flow cytometry (reference value: 4.36%); assay type: functional; outline: as §4
# [16] = tested on: Mus musculus; assay: Toxicity in mouse homografted with mouse S180 cells assessed as effect on body weight at 15 mg/kg, po once daily for 8 days; assay type: organism-based, CCRF S-180; set-up: dose 15 mg/kg, route oral; settings: in vivo, 192 h; outline: as §2
# [17] = tested on: HCT-116; assay: Induction of cell cycle arrest in human HCT116 cells assessed as accumulation at G2/M phase at 3 uM after 24 hrs by propidium iodide staining based flow cytometry (reference value: 12.98%); assay type: functional
# [18] = tested on: HCT-116; assay: Induction of cellular morphological changes in human HCT116 cells assessed as induction of cell shrinking at 1 and 10 uM after 24 hrs by Hoechst staining based phase contrast microscopy; assay type: functional; outline: as §3
# [19] = Inhibition of PI3K-mediated PI3K/Akt/mTOR pathway in human HCT116 cells assessed as reduction in Akt Ser473 phosphorylation at 10 uM incubated for 1 hr by Western blot method; assay type: cell-based; settings: HCT-116
# Outline: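 HCT-116 cells were seeded at 5 × 10⁵ per well and grown 16 h at 37 °C, then exposed to 10 µM for 1 h; vehicle control was 0.5% DMSO. Lysates were normalised by BCA, run on 10% SDS-PAGE, transferred to nitrocellulose and probed for AKT and p-Ser473 AKT, with β-actin as loading control. Detection was by chemiluminescence; bands were quantified densitometrically.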
# [20] = tested on: HCT-116; assay: Induction of chromatin condensation in human HCT116 cells at 0. 1 to 10 uM after 24 hrs by Hoechst staining based fluorescent microscopy; assay type: functional, cell-based; outline: as §3
# [21] = tested on: HCT-116; assay: Induction of apoptosis in human HCT116 cells assessed as late apoptotic cells level at 1 uM after 24 hrs by annexin V-FITC/propidium iodide staining based flow cytometry (reference value: 3.08%); assay type: functional; outline: as §4
# [22] = tested on: HCT-116; assay: Induction of apoptosis in human HCT116 cells assessed as late apoptotic cells level at 3 uM after 24 hrs by annexin V-FITC/propidium iodide staining based flow cytometry (reference value: 3.08%); assay type: functional; outline: as §4
# [23] = target: PI3K p110 beta/p85 alpha (Homo sapiens, UniProt P42338); assay: Inhibition of p110beta/p85alpha (unknown origin) using L-alpha-phosphatidylinositol incubated for 40 mins by ADP depletion detection based luciferase assay; assay type: protein-complex assay
# [24] = target: PI3-kinase p110-delta/p85-alpha (Homo sapiens, UniProt O00329); assay: Inhibition of p110delta/p85alpha (unknown origin) using L-alpha-phosphatidylinositol incubated for 40 mins by ADP depletion detection based luciferase assay; assay type: protein-complex assay
# [25] = target: PI3-kinase subunit gamma/Phosphoinositide 3-kinase regulatory subunit 5 (Homo sapiens, UniProt P48736); assay: Inhibition of p110gamma/PIK3R5 (unknown origin) using L-alpha-phosphatidylinositol incubated for 40 mins by ADP depletion detection based luciferase assay; assay type: protein-complex assay
# [26] = tested on: CCRF S-180; assay: Antitumor activity against mouse S180 cells homografted in mouse assessed as reduction tumor weight at 30 mg/kg, po once daily for 8 days; assay type: functional; settings: CCRF S-180, 192 h; outline: as §2
# [27] = tested on: HCT-116; assay: Induction of apoptosis in human HCT116 cells at 3 uM after 24 hrs by annexin V-FITC/propidium iodide staining based flow cytometry; assay type: functional; outline: as §4
# PI3-kinase subunit gamma/Phosphoinositide 3-kinase regulatory subunit 5, sequence (P48736 whole entry): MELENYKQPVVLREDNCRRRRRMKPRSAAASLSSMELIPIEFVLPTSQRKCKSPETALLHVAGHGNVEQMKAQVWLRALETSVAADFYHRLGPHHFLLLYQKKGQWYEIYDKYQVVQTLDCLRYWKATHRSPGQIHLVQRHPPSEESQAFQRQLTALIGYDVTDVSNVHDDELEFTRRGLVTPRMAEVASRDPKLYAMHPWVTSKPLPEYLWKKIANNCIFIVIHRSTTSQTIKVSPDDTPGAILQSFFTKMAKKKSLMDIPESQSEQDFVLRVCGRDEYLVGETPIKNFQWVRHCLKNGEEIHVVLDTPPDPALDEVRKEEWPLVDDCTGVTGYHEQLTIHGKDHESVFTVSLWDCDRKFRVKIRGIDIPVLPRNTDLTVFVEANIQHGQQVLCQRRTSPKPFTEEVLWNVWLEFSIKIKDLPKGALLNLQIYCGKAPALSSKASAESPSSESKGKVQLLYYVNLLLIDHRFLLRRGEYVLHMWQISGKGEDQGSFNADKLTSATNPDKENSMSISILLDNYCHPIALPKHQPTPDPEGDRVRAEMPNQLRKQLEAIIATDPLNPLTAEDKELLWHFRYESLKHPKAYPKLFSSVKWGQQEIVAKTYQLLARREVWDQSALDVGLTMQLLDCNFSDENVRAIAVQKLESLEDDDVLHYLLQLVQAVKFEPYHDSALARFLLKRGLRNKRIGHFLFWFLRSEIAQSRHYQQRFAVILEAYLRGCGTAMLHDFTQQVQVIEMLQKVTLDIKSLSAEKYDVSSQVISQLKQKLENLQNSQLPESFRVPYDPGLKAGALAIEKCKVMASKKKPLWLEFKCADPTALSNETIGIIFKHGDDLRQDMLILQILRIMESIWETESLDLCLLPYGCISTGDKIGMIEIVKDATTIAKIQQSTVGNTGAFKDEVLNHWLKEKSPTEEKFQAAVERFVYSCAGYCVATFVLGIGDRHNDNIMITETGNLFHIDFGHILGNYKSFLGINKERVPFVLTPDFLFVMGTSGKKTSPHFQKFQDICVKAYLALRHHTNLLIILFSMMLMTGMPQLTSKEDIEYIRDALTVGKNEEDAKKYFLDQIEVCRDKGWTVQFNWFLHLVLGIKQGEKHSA
# PI3-kinase subunit gamma/Phosphoinositide 3-kinase regulatory subunit 5, sequence (Q8WYR1 whole entry, further chain): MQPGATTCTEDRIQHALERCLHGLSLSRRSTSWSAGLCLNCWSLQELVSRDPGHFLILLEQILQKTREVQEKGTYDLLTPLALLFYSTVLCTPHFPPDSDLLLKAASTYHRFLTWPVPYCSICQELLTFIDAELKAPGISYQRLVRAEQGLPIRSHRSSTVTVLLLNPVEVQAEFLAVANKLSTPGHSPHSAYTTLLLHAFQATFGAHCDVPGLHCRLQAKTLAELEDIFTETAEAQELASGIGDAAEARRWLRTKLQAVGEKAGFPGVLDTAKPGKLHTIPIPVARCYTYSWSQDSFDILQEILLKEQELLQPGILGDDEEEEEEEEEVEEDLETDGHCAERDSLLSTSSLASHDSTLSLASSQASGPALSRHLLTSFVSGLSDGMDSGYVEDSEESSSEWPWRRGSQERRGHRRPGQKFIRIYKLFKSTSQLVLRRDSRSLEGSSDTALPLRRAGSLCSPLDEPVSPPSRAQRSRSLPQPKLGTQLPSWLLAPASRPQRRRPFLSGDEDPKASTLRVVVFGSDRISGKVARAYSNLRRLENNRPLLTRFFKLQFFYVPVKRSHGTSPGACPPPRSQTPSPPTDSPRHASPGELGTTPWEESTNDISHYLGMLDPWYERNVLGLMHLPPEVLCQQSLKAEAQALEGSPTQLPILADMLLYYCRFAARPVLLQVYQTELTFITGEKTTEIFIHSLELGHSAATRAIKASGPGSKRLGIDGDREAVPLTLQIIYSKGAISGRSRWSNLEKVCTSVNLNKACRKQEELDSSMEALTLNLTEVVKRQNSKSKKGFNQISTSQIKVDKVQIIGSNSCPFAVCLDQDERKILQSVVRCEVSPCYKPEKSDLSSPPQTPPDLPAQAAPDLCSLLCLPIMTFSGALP
# PI3K p110 beta/p85 alpha, sequence (P27986 whole entry): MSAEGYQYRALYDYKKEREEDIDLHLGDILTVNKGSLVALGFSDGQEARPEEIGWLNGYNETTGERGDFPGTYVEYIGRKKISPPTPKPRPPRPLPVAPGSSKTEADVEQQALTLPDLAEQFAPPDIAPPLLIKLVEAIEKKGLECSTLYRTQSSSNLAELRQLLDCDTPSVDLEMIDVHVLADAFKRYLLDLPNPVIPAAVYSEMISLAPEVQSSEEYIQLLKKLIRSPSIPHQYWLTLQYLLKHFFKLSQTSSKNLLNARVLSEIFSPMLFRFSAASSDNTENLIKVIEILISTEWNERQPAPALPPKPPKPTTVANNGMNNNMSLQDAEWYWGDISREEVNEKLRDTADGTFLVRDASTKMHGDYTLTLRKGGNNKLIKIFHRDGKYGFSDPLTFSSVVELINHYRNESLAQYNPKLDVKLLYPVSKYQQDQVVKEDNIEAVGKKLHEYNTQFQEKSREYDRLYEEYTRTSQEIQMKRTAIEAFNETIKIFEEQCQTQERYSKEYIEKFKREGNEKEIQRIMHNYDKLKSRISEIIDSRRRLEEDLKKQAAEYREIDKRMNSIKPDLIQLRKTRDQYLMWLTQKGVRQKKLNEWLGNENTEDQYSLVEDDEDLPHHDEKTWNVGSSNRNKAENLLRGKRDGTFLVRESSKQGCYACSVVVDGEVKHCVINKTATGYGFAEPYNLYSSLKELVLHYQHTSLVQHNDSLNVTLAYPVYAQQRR
# PI3K p110 beta/p85 alpha, sequence (P42338 whole entry): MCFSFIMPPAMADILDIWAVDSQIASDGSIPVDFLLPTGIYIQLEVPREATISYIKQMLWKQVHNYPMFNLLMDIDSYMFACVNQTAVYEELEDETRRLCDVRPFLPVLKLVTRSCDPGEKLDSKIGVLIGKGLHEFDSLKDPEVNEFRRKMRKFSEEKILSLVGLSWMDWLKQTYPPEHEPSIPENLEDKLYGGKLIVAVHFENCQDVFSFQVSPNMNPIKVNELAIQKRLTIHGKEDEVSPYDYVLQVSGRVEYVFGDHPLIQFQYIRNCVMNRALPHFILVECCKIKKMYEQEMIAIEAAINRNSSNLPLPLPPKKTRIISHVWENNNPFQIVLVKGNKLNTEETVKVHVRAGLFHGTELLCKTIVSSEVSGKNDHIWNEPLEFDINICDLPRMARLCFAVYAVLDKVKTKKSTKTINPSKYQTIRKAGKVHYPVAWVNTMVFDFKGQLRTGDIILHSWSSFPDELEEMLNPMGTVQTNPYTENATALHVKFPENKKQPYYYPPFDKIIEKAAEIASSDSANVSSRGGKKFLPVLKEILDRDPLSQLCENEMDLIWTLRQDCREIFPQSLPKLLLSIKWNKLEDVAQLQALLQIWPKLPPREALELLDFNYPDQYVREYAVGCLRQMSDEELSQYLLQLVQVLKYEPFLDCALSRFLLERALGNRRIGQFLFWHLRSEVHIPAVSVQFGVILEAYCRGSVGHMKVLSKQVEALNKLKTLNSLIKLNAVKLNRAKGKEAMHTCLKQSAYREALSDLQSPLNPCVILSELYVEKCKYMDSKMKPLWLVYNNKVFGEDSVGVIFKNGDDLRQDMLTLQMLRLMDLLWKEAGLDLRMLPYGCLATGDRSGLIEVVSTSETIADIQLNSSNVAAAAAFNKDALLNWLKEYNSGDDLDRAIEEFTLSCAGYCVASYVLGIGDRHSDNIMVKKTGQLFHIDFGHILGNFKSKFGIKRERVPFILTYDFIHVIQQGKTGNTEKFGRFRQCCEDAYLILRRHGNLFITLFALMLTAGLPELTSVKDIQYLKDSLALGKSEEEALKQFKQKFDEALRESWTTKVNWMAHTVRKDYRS
# PI3-kinase p110-alpha/p85-alpha, sequence (P27986 whole entry, the tested form may be a part): as the sequence (P27986 whole entry) above
# PI3-kinase p110-alpha/p85-alpha, sequence (P42336 whole entry, the tested form may be a part): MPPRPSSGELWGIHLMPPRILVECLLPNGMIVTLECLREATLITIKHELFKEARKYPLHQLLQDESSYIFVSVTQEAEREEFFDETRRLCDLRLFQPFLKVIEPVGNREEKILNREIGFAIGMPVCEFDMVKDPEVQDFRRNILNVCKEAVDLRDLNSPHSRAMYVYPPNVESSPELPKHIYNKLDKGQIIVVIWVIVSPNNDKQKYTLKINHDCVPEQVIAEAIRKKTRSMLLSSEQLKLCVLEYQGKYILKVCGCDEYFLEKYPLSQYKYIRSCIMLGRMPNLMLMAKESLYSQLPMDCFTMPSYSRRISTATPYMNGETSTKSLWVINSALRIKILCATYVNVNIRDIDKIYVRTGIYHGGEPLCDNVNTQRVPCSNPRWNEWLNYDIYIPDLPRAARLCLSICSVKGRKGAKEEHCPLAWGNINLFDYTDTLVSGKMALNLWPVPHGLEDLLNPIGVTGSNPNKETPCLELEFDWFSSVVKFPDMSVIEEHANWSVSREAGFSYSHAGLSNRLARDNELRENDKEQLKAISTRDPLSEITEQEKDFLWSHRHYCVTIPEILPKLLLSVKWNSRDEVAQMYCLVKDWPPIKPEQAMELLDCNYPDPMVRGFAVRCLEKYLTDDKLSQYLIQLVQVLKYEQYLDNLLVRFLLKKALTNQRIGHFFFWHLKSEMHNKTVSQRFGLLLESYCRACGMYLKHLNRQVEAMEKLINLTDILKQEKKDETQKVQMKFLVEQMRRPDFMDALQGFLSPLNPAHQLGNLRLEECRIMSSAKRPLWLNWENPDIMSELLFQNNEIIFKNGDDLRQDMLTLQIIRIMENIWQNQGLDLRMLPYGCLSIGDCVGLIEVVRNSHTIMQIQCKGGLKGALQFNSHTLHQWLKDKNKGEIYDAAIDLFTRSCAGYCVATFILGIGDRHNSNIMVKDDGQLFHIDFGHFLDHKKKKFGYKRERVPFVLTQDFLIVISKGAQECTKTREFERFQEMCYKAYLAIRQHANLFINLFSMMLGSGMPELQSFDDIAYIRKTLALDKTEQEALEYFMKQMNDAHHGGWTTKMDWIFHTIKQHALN
smiles,measurement,setting,value
COc1cc2nc(-c3ccc(OCc4ccccc4)c(C(N)=O)c3)nc(N3CCOCC3)c2cc1OC,IC50,[1],5.03 µM
same,IC50,[2],7.9 µM
COc1cc(C(N)=O)cc(-c2nc(N3CCOCC3)c3cc(OC)c(OC)cc3n2)c1,IC50,[3],9.22 µM
same,IC50,[4],1.01 µM
same,IC50,[1],0.45 µM
same,IC50,[2],1.75 µM
COc1cc2nc(-c3cc(OC(F)(F)F)cc(C(N)=O)c3)nc(N3CCOCC3)c2cc1OC,IC50,[3],1.68 µM
same,Activity,[5],56.69%
same,inhibition in vivo at 15 mg/kg,[6],49.3%
same,Activity,[7],Non-toxic
same,Activity,[8],Active
same,Activity,[9],20.11%
same,Activity,[10],16.25%
same,IC50,[11],0.096 µM
same,Activity,[12],Active
same,Activity,[13],22.7%
same,Activity,[14],Active
same,Activity,[15],11.5%
same,Activity,[16],Non-toxic
same,Activity,[17],23.19%
same,IC50,[4],0.6 µM
same,Activity,[18],Active
same,inhibition,[19],Active
same,Activity,[20],Active
same,Activity,[21],6.76%
same,Activity,[22],7.59%
same,IC50,[23],0.128 µM
same,IC50,[24],0.33 µM
same,IC50,[1],0.3 µM
same,IC50,[25],0.465 µM
same,inhibition in vivo at 30 mg/kg,[26],64.2%
same,IC50,[2],1.09 µM
same,Activity,[27],27.3%
COc1cc(C(N)=O)cc(-c2nc(N3CCOCC3)c3cc(OC)c(OCCN4CCOCC4)cc3n2)c1,IC50,[1],4.72 µM
same,IC50,[2],5.66 µM
COc1cc2nc(-c3ccc(NC(C)=O)cc3)nc(N3CCOCC3)c2cc1OC,IC50,[1],1.09 µM
same,IC50,[2],3.61 µM
COc1cc2nc(-c3cccc(C(=O)O)c3)nc(N3CCOCC3)c2cc1OC,IC50,[1],12.5 µM
same,IC50,[2],> 20 µM
COc1cc(C(N)=O)cc(-c2nc(N3CCOCC3)c3cc(OC)c(OCC4CCOCC4)cc3n2)c1,IC50,[1],3.14 µM
same,IC50,[2],8.52 µM
COc1cc2nc(-c3ccc(Cl)c(C(N)=O)c3)nc(N3CCOCC3)c2cc1OC,IC50,[1],2.97 µM
same,IC50,[2],4.24 µM
COC(=O)c1cccc(-c2nc(N3CCOCC3)c3cc(OC)c(OC)cc3n2)c1,IC50,[1],1.07 µM
same,IC50,[2],3.44 µM
COc1cc(C(N)=O)cc(-c2nc(N3CCOCC3)c3cc(OC)c(OCc4ccccc4)cc3n2)c1,IC50,[1],6.45 µM
same,IC50,[2],10.3 µM
COc1cc(C(N)=O)cc(-c2nc(N3CCOCC3)c3cc(OC)c(OCCN4CCCCC4)cc3n2)c1,IC50,[1],1.28 µM
same,IC50,[2],6.38 µM
COc1cc2nc(-c3ccc(O)c(C(N)=O)c3)nc(N3CCOCC3)c2cc1OC,IC50,[1],2.77 µM
same,IC50,[2],7.42 µM
COCCOc1cc2nc(-c3cc(OC)cc(C(N)=O)c3)nc(N3CCOCC3)c2cc1OC,IC50,[1],2.7 µM
same,IC50,[2],> 20 µM
COc1cc2nc(-c3cc(OCc4ccccc4)cc(C(N)=O)c3)nc(N3CCOCC3)c2cc1OC,IC50,[1],3.83 µM
same,IC50,[2],6.93 µM
CNC(=O)c1cccc(-c2nc(N3CCOCC3)c3cc(OC)c(OC)cc3n2)c1,IC50,[1],2.52 µM
same,IC50,[2],6.2 µM

# Source: ChEMBL document CHEMBL3414491, “Synthesis and antitumor activities evaluation of m-(4-morpholinoquinazolin-2-yl)benzamides in vitro and in vivo” (Eur J Med Chem, 2015)
